Screens deposited in PubChem by several laboratories.
KCNK9 inh – inhibitors of human KCNK9 two-pore domain potassium channel | HEK293 KCNK9, FluxOR thallium flux fluorescence; stronger effect = lower value | actives 1.2% (n = 310,000) | B-score at 10 µM | Q9NPC2 | AID 488922;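 active = ratio B-score over 3 SD below the library mean, with starting fluorescence within 5 SD of its mean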;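 also: negative B-score means less thallium flux so channel inhibition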
KCNQ1 inh – blocks the human KCNQ1 potassium channel; P51787; CHO-K1 KCNQ1, FluxOR thallium flux fluorescence; stronger effect = higher value; B-score at 10 µM; actives 1.3% (n = 310,000); AID 2642;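 active = compounds whose thallium flux B-score, printed positive for inhibition, exceeds three library SD while starting fluorescence stays within three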;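 also: channel opened by potassium depolarization with thallium stimulus after 20 min compound exposure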
KCC2 mod – modulators of human KCC2 chloride dependent transport; KCC2 cells, thallium flux FluoZin-2 fluorescence; B-score of Tl+ flux slope (higher = more flux/activation; lower = inhibition) at 10 µM; actives 2.2% (n = 190,000);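 active = thallium flux slope and its plate-corrected score both differing from the plate sample mean at a set confidence after two filtering rounds, in either direction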;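 also: slope of fluorescence scaled to starting intensity during 10 to 20 s after thallium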
hERG rescue – compounds protecting human hERG from proarrhythmic drug block; CHO-hERG, FluxOR thallium flux, dofetilide IC70 present; activation (rescue from dofetilide block), less the hit threshold, % at 10 µM; actives 0.51% (n = 310,000);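 active = activation above the mean of controls blocked by dofetilide plus 5 SD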;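 also: thallium influx through hERG after potassium depolarization seen as dye fluorescence rise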
Target sequence (Q12809 whole entry, looked up): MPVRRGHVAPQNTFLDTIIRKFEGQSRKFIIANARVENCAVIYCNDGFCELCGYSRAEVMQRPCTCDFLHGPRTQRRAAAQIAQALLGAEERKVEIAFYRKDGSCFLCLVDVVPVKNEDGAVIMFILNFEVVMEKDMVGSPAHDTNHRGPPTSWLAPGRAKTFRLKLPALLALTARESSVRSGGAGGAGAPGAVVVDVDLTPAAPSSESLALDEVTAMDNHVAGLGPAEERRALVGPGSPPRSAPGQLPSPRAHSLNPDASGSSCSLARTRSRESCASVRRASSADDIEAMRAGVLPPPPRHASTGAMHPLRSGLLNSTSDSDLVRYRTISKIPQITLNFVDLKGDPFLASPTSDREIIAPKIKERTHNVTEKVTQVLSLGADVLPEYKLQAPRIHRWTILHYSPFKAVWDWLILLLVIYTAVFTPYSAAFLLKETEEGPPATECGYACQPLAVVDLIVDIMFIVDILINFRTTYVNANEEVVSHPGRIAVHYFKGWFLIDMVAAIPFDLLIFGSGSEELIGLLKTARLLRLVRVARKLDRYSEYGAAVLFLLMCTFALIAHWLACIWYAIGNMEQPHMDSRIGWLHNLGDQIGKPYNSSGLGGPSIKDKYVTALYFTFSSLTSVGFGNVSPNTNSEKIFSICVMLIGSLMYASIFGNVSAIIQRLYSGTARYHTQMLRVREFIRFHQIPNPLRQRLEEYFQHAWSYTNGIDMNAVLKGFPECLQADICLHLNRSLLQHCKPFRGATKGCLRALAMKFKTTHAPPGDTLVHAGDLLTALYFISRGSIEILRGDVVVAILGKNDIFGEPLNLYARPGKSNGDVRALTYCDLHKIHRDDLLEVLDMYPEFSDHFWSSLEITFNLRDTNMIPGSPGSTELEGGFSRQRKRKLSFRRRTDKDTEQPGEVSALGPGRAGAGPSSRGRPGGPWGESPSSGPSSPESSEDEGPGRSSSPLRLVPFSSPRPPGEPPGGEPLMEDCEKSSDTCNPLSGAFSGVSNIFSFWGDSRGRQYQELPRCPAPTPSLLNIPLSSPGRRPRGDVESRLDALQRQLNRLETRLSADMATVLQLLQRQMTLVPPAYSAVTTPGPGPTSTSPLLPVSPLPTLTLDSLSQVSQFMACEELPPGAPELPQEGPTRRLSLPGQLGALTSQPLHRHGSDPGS
KCNK3 inh – human KCNK3 channel inhibition, primary screen. AID 602410. CHO-KCNK3 thallium flux, FluxOR fluorescence; stronger effect = lower value. B-score at 10 µM. actives 0.84% (n = 340,000);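 active = B-score under library mean minus 4 SD, starting fluorescence ratio at most library mean plus 5 SD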;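 also: more negative B-score means stronger inhibition of thallium flux through KCNK3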
KCNQ1 pot – potentiates or activates the human KCNQ1 potassium channel; B-score at 10 µM; CHO-K1 KCNQ1, thallium flux FluxOR fluorescence; stronger effect = higher value; actives 0.35% (n = 310,000); AID 2648;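 active = fluorescence ratio B-score, a plate-corrected score, at least three library SD, with initial intensity B-score within 5 SD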
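assay system = CHO-K1 cells stably expressing KCNQ1 | medium = assay buffer, equal DMSO in all wells | timing = 37 °C overnight plating, 90-min dark dye load, 20-min compound pretreatment | measured by = kinetic FluxOR thallium fluorescence, 10-s 1-Hz baseline, 110-s post-stimulus read | measure = fluorescence change relative to baseline, converted to B score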
KCC2 secondary – confirmation of human KCC2 transport modulators; AID 1713; shares compounds with KCC2 mod; HEK293-KCC2, thallium flux, FluoZin2 fluorescence; stronger effect = higher value; normalised thallium flux (F/F0 slope) at 10 µM; actives 15% (n = 3,700);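 active = thallium flux slope above the same plate's solvent-only control mean plus 3 SD; inconclusive = the two replicate wells disagree; inactive = no significant difference from solvent-only control wells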
KCC2 bumet counter – bumetanide-insensitive thallium flux in KCC2 cells with ouabain, counter-screen. shares compounds with KCC2 mod. HEK293-KCC2 + bumetanide/ouabain, thallium flux FluoZin2; stronger effect = higher value. normalized thallium flux at 10 µM. actives 49% (n = 3,700);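 active = thallium entry rate above the same plate's blocked-transporter control wells by more than 3 SD; inconclusive = the two repeat wells disagree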;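 also: raw slope of fluorescence over initial fluorescence between 10 and 20 s after thallium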
KCC2 sec2 – KCC2 (human) modulation, second secondary assay; shares compounds with KCC2 mod; HEK293-KCC2, thallium flux FluoZin2 fluorescence; actives lie on both sides; F/F0 rise rate, 10–20 s post-thallium; normalized thallium flux at 10 µM; actives 23% (n = 3,700); AID 1715;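 active = thallium flux slope more than 3 SD above or below the plate's solvent-only control mean, mostly below; inconclusive = the two repeat wells disagreed; inactive = no significant shift from solvent-only controls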
HEK293 Tl flux – counter-screen for KCC2 modulators: effect in parental HEK293 cells | shares compounds with KCC2 mod | thallium flux FluoZin2, ouabain; baseline-ratio fluorescence slope, 10–20 s after thallium | thallium flux rate (normalised fluorescence) at 10 µM | AID 1716 | actives 46% (n = 3,700);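 active = thallium flux rate significantly above the same plate's solvent-only control wells, beyond their mean plus 3 SD; inconclusive = the two replicate wells gave conflicting results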
KCC2 ouabain – modulates human KCC2 on retest with ouabain | shares compounds with KCC2 mod | HEK293-KCC2, thallium flux FluoZin2 fluorescence; bidirectional: low = inhibitor, high = activator | raw Tl+ flux slope (below DMSO = inhibition, above = activation) at 10 µM | actives 48% (n = 3,700) | AID 1717;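 active = thallium flux slope beyond 3 SD from same-plate DMSO control mean in most replicates, usually higher, sometimes lower; inconclusive = repeat tests gave conflicting results; inactive = no significant difference from controls in most replicates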;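 also: slope of initial-normalized fluorescence between seconds 10 and 20 after thallium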
HEK counter2 – parental HEK flux effect, counter-screen 2; shares compounds with KCC2 mod; HEK293 parental, thallium flux FluoZin-2 fluorescence slope; thallium flux slope at 10 µM; actives 33% (n = 3,700);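 active = thallium flux slope above the same plate's solvent-control mean plus 3 SD in both duplicate wells; inconclusive = duplicate wells that disagreed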;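 also: run without ouabain in cells lacking the KCC2 cotransporter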
Hits are given with their value. Rows were chosen to be rich in hits. Some 4.1% of all compounds tested hit in one or more screens of this group.

Screening Cc1ccccc1C1NC(c2ccccc2C)C([N+](=O)[O-])C(C)(C)C1[N+](=O)[O-] (configuration not stated) returned KCNK9 inh inactive, KCNQ1 inh inactive, hERG rescue inactive, KCNK3 inh inactive and KCNQ1 pot inactive.
Screening CCOc1nc(-c2ccncc2)nc2ccccc12 returned KCNK9 inh inactive, KCNQ1 inh inactive, KCC2 mod inactive, hERG rescue inactive, KCNK3 inh inactive, KCNQ1 pot inactive, KCC2 secondary inactive, KCC2 bumet counter inactive, KCC2 sec2 inconclusive, HEK293 Tl flux inactive, KCC2 ouabain inactive and HEK counter2 inactive.
COc1ccccc1OCc1ccc(C(=O)N2N=C(C(F)F)CC2(O)C(F)F)o1 (configuration not stated) was read as KCNK9 inh inactive, KCNQ1 inh inactive, KCC2 mod -3.32, hERG rescue inactive, KCNK3 inh inactive, KCNQ1 pot inactive, KCC2 secondary inactive, KCC2 bumet counter inactive, KCC2 sec2 0.0254, HEK293 Tl flux inactive, KCC2 ouabain 0.0132 and HEK counter2 inconclusive.
`CS(=O)(=O)Nc1ccc(C2=NN(C(=O)CCCC(=O)O)C(c3cccs3)C2)cc1` (configuration not stated) gave KCNK9 inh inactive, KCNQ1 inh inactive, hERG rescue inactive, KCNK3 inh inactive and KCNQ1 pot inactive.
For CCOc1cccc2sc(NC(=O)c3ccc(Br)s3)nc12 the results were KCNK9 inh inactive, KCNQ1 inh inactive, KCC2 mod 31.5, hERG rescue inactive, KCNK3 inh inactive, KCNQ1 pot inactive, KCC2 secondary inconclusive, KCC2 bumet counter 0.0565, KCC2 sec2 0.0489, HEK293 Tl flux 0.0338, KCC2 ouabain 0.0377 and HEK counter2 0.0315.
Screening O=C1CCN(C(=O)c2ccc(Cl)cc2)N1 returned KCNK9 inh inactive, KCNQ1 inh inactive, KCC2 mod -3.3, hERG rescue inactive, KCNK3 inh inactive, KCNQ1 pot inactive, KCC2 secondary inactive, KCC2 bumet counter inactive, KCC2 sec2 inactive, HEK293 Tl flux inactive, KCC2 ouabain inactive and HEK counter2 inactive.
Screening C=CCOc1cccc(/C=C/c2nc3ccccc3c(=O)[nH]2)c1 returned KCNK9 inh inactive, KCNQ1 inh inactive, hERG rescue inactive, KCNK3 inh inactive and KCNQ1 pot inactive.
Screening CC(=O)Nc1cccc(-c2cn3ccccc3n2)c1 returned KCNK9 inh inactive, KCNQ1 inh inactive, KCC2 mod inactive, hERG rescue inactive, KCNK3 inh inactive and KCNQ1 pot inactive.
`CC1CCCN(C(=O)c2ccc(Cl)c(S(=O)(=O)N3CCCCCC3)c2)C1` (configuration not stated) gave KCNK3 inh inactive.
For Cc1ccc(S(=O)(=O)Nc2cccc3cccnc23)cc1 the results were KCNK9 inh inactive, KCNQ1 inh inactive, KCC2 mod 13.4, hERG rescue inactive, KCNK3 inh inactive, KCNQ1 pot inactive, KCC2 secondary inconclusive, KCC2 bumet counter 0.0661, KCC2 sec2 inactive, HEK293 Tl flux 0.02, KCC2 ouabain 0.0348 and HEK counter2 inconclusive.
